# Legend:
# [1] = test system: Cavia porcellus; test: Tested in delayed hypersensitivity skin reaction (DHSR) after subcutaneous administration, activity reported as percent inhibition of erythema/induration of lesion; 9/24; assay type: functional
# How it was run: (§1)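 Male Hartley guinea pigs were sensitized with Mycobacterium tuberculosis in Freund's incomplete adjuvant, injected into each hind footpad and subcutaneously at the neck. After 3 weeks, 1.2 μg PPD was given intradermally. Compound in sesame oil was given sc, 3 animals per group, 30 min before and 5 h after PPD; screening dose 50 mg/kg.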
# [2] = test system: Mus musculus; test: The compound was evaluated for the mouse active Arthus (MAA) reaction activity for an ip dose of 150 mg/kg in mouse; assay type: functional; settings: route intraperitoneal
# How it was run: (§2)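 CD-1 mice were sensitized ip with a 1:1 Freund's complete adjuvant emulsion containing BSA in saline, 5 weeks before challenge. Compound was suspended in 1% Na CMC in pyrogen-free saline and given as one ip or oral dose 1 h before skin challenge with BSA. Screening doses were 150 mg/kg ip and 300 mg/kg po, with some at 75 or 50 mg/kg ip. Lesions were excised 3.5 h after challenge and weighed against controls.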
# [3] = test system: Cavia porcellus; test: Tested in delayed hypersensitivity skin reaction (DHSR) after subcutaneous administration, activity reported as percent inhibition of erythema/induration of lesion; 6/12; assay type: functional; how it was run: as §1
# [4] = test system: Cavia porcellus; test: The compound was evaluated for the delayed hypersensitivity skin reaction (DHSR) activity after subcutaneous administration; 8/19
# [5] = test system: Mus musculus; test: Mouse active Arthus (MAA) reaction activity was determined for an ip dose of 150 mg/kg in mouse; 31-40%; assay type: functional; settings: route intraperitoneal
# [6] = test system: Cavia porcellus; test: Tested in delayed hypersensitivity skin reaction (DHSR) after subcutaneous administration, activity reported as percent inhibition of erythema/induration of lesion; 14/34; assay type: functional
# [7] = test system: Mus musculus; test: The compound was evaluated for the mouse active Arthus (MAA) reaction activity expressed as inhibitory dose after ip administration; assay type: functional; settings: read-out: ID50 (the source's name); how it was run: as §2
# [8] = test system: Cavia porcellus; test: Tested in delayed hypersensitivity skin reaction (DHSR) after subcutaneous administration, activity reported as percent inhibition of erythema/induration of lesion; 13/4; assay type: functional
# [9] = test system: Mus musculus; test: The compound was evaluated for the mouse active Arthus (MAA) reaction activity expressed as inhibitory dose after oral administration; assay type: functional; settings: read-out: ID50 (the source's name); how it was run: as §2
# [10] = test system: Mus musculus; test: The compound was evaluated for the mouse active Arthus (MAA) reaction activity for peroral screening dose of 150 mg/kg in mouse; assay type: functional; settings: route oral
# [11] = test system: Cavia porcellus; test: Tested in delayed hypersensitivity skin reaction (DHSR) after subcutaneous administration, activity reported as percent inhibition of erythema/induration of lesion; 15/7; assay type: functional
# [12] = test system: Cavia porcellus; test: Tested in delayed hypersensitivity skin reaction (DHSR) after subcutaneous administration, activity reported as percent inhibition of erythema/induration of lesion; 22/51; assay type: functional
# [13] = test system: Cavia porcellus; test: Tested in delayed hypersensitivity skin reaction (DHSR) after subcutaneous administration, activity reported as percent inhibition of erythema/induration of lesion; 2/0; assay type: functional
# [14] = test system: Mus musculus; test: Mouse active Arthus (MAA) reaction was determined value for oral administration
# [15] = Therapeutic ratio was determined for peroral administration; settings: po; read-out: TR
# [16] = test system: Cavia porcellus; test: Tested in delayed hypersensitivity skin reaction (DHSR) after subcutaneous administration, activity reported as percent inhibition of erythema/induration of lesion; 4/22; assay type: functional; how it was run: as §1
# [17] = test system: Mus musculus; test: Mouse active Arthus (MAA) reaction activity was determined for an peroral dose of 300 mg/kg in mouse; assay type: functional; settings: route oral
# [18] = test system: Cavia porcellus; test: The compound was evaluated for the delayed hypersensitivity skin reaction (DHSR) activity after subcutaneous administration; 11/33
# [19] = species: Mus musculus; test: The compound was evaluated for the mouse active Arthus (MAA) reaction activity expressed as inhibitory dose.; assay type: functional; settings: read-out: ID50 (the source's name); how it was run: as §2
# [20] = Acute toxicity as LD50 value was determined in mice administered intraperitoneally; assay type: organism-based; settings: mouse, in vivo, ip
# [21] = test system: Mus musculus; test: Mouse active Arthus (MAA) reaction activity was determined for an ip dose of 150 mg/kg in mouse; assay type: functional; settings: route intraperitoneal
# [22] = test system: Mus musculus; test: Inhibition of Mouse active Arthus (MAA) reaction activity was determined for peroral dose of 300 mg/kg in mouse; 21-30%; assay type: functional; settings: route oral
# [23] = Acute toxicity as LD50 value was determined in mice administered orally; assay type: organism-based; settings: mouse, in vivo, po
# [24] = test system: Cavia porcellus; test: Tested in delayed hypersensitivity skin reaction (DHSR) after subcutaneous administration, activity reported as percent inhibition of erythema/induration of lesion; 18/50; assay type: functional
# [25] = Therapeutic ratio was determined for intraperitoneal administration; assay type: ADME; settings: ip; read-out: TR
# [26] = test system: Cavia porcellus; test: The compound was evaluated for the delayed hypersensitivity skin reaction (DHSR) activity after subcutaneous administration; 15/21
# [27] = test system: Mus musculus; test: The compound was evaluated for the mouse active Arthus (MAA) reaction activity for an ip dose of 150 mg/kg in mouse; 31-40%; assay type: functional; settings: route intraperitoneal; how it was run: as §2
# [28] = test system: Mus musculus; test: Inhibition of Mouse active Arthus (MAA) reaction activity was determined for an ip dose of 150 mg/kg in mouse; 21-30%; assay type: functional; settings: route intraperitoneal
# [29] = test system: Cavia porcellus; test: Tested in delayed hypersensitivity skin reaction (DHSR) after subcutaneous administration, activity reported as percent inhibition of erythema/induration of lesion; 5/2; assay type: functional; how it was run: as §1
smiles,measurement,setting,value
CC(=O)N1N=C2/C(=C/c3cccnc3)CSCC2C1c1cccnc1 (configuration not stated),Activity,[1],9
same,inhibition in vivo at 150 mg/kg,[2],< 20%
CCCCN1N=C2/C(=C/c3cccnc3)CSCC2C1c1cccnc1 (configuration not stated),Activity,[3],6
same,inhibition in vivo at 150 mg/kg,[2],< 20%
CCCN1N=C2/C(=C/c3ccccc3C)CSCC2C1c1ccccc1C (configuration not stated),Activity,[4],8
same,inhibition in vivo at 150 mg/kg,[5],31%
COc1ccc(/C=C2\CSCC3C2=NN(CCCN2CCN(C)CC2)C3c2ccc(OC)cc2)cc1.O=C(O)/C=C\C(=O)O (configuration not stated),Activity,[6],14
same,inhibition in vivo at 150 mg/kg,[2],> 60%
same,ED50,[7],60 mg/kg
CC(C)(C)c1ccc(/C=C2\CS(=O)(=O)CC3C2=NN(CCc2ccccc2)C3c2ccc(C(C)(C)C)cc2)cc1 (configuration not stated),Activity,[8],13
same,ED50,[9],> 600 mg/kg
Cc1ccc(/C=C2\CS(=O)(=O)CC3C2=NN(CC2CC2)C3c2ccc(C)cc2)cc1 (configuration not stated),inhibition in vivo at 150 mg/kg,[10],< 20%
same,Activity,[11],15
CN1CCN(CCCN2N=C3/C(=C/c4ccccc4)COCC3C2c2ccccc2)CC1 (configuration not stated),Activity,[12],22
CSc1ccc(/C=C2\CSCC3C2=NN(C(C)=O)C3c2ccc(SC)cc2)cc1 (configuration not stated),Activity,[13],2
same,inhibition in vivo at 150 mg/kg,[5],31%
CC(C)Cc1ccc(C(C)C(=O)O)cc1 (configuration not stated) [IBUPROFEN],ID50,[14],494 mg/kg
same,selectivity ratio,[15],3.4
CC(C)N1N=C2/C(=C/c3cccc(C(F)(F)F)c3)CS(=O)(=O)CC2C1c1cccc(C(F)(F)F)c1 (configuration not stated),Activity,[16],4
same,inhibition in vivo at 150 mg/kg,[5],31%
CCCN1N=C2/C(=C/c3ccc(C)cc3)CSCC2C1c1ccc(C)cc1 (configuration not stated),inhibition in vivo at 300 mg/kg,[17],< 20%
same,inhibition in vivo at 150 mg/kg,[5],31%
same,Activity,[18],11
COc1ccc(/C=C2\CS(=O)(=O)CC3C2=NN(CCCN2CCN(C)CC2)C3c2ccc(OC)cc2)cc1.O=C(O)/C=C\C(=O)O (configuration not stated),ED50,[19],30 mg/kg
same,LD50,[20],280 mg/kg
same,inhibition in vivo at 150 mg/kg,[21],> 60%
same,inhibition in vivo at 300 mg/kg,[22],21%
same,ED50,[9],234 mg/kg
same,LD50,[23],> 1200 mg/kg
same,Activity,[24],18
same,selectivity ratio,[25],9.6
same,selectivity ratio,[15],> 5.1
same,ED50,[7],30 mg/kg
CCCn1nc(-c2ccc(C)cc2)c2c1/C(=C/c1ccc(C)cc1)CSC2,Activity,[26],15
same,inhibition in vivo at 150 mg/kg,[27],31%
CC(C)n1nc(-c2cccc(C(F)(F)F)c2)c2c1/C(=C/c1cccc(C(F)(F)F)c1)CS(=O)(=O)C2,inhibition in vivo at 150 mg/kg,[28],21%
same,Activity,[29],5

# Source: ChEMBL document CHEMBL1122142, “Synthesis and antiinflammatory activity of hexahydrothiopyrano[4,3-c]pyrazoles and related analogues” (J Med Chem, 1982)
